# Measurements: ChEMBL document CHEMBL1136005 (J Med Chem, 2002)
# How the values were obtained:
# [1] = pharmacokinetic parameter was evaluated after oral administration of 30 mg/kg to rat; format: ADME, organism-based; set-up: dose 30 mg/kg, route oral; conditions: in vivo
# In short: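 Sprague-Dawley rats, n=3, dosed orally at 30 mg/kg. Plasma drug concentrations were followed to derive Tmax (h), Cmax (µg/mL), T1/2 (h) and AUC0-∞ (µg h/mL).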
# [2] = Plasma concentration was determined after 1 hr at a dose 30 mg/kg administered orally to rat-11; format: ADME, organism-based; set-up: dose 30 mg/kg, route oral; conditions: po
# In short: (§1)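 Sprague-Dawley rats, n=2 per compound, dosed orally at 30 mg/kg. Plasma drug concentration measured 1 and 8 h after dosing.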
# [3] = Lipophilicity was reported; format: physicochemical; conditions: octanol/water
# [4] = Solubility in aqueous phosphate buffer (pH 7.4) at 20c was determined; format: physicochemical
# [5] = Plasma concentration was determined after 1 hr at a dose 30 mg/kg administered orally to rat-12; format: ADME, organism-based; set-up: dose 30 mg/kg, route oral; conditions: po; in short: as §1
# [6] = Plasma concentration was determined after 8 hr at a dose 30 mg/kg administered orally to rat-11; format: ADME, organism-based; set-up: dose 30 mg/kg, route oral; conditions: po; in short: as §1
# [7] = Plasma concentration was determined after 8 hr at a dose 30 mg/kg administered orally to rat-12; format: ADME, organism-based; set-up: dose 30 mg/kg, route oral; conditions: po; in short: as §1
# [8] = Plasma concentration was determined after 1 hr at a dose 30 mg/kg administered orally to rat-7; format: ADME, organism-based; set-up: dose 30 mg/kg, route oral; conditions: po; in short: as §1
# [9] = Plasma concentration was determined after 8 hr at a dose 30 mg/kg administered orally to rat-8; format: ADME, organism-based; set-up: dose 30 mg/kg, route oral; conditions: po; in short: as §1
# [10] = Plasma concentration was determined after 8 hr at a dose 30 mg/kg administered orally to rat-7; format: ADME, organism-based; set-up: dose 30 mg/kg, route oral; conditions: po; in short: as §1
# [11] = Plasma concentration was determined after 1 hr at a dose 30 mg/kg administered orally to rat-8; format: ADME, organism-based; set-up: dose 30 mg/kg, route oral; conditions: po; in short: as §1
# [12] = biological target: Platelet-derived growth factor receptor (Homo sapiens, UniProt P09619+P16234); test: Concentration required for 50% inhibition against autophosphorylation of Platelet-derived growth factor receptor beta in intact cells using a two site ELISA; format: cell-based
SMILES,AUC [1] [µg·h/mL],Cmax [1] [ng/mL],Tmax [1] [h],half-life [1] [h],concentration at 1 h [2] [ng/mL],logD [3],solubility [4] [µg/mL],concentration at 1 h [5] [ng/mL],concentration at 8 h [6] [ng/mL],concentration at 8 h [7] [ng/mL],concentration at 1 h [8] [ng/mL],concentration at 8 h [9] [ng/mL],concentration at 8 h [10] [ng/mL],concentration at 1 h [11] [ng/mL],IC50 [12] [nM]
COc1cc2ncnc(N3CCN(C(=O)Nc4ccsc4)CC3)c2cc1OC,145,15900,3.33,4.25,12400,2.72,2,7700,3700,700,–,–,–,–,–
COc1ccc(CNC(=S)N2CCN(c3ncnc4cc(OC)c(OC)cc34)CC2)cc1,–,–,–,–,–,–,–,–,–,–,2300,500,400,2500,100
